TRPC6 inh = inhibitors of mouse TRPC6 channel; HEK293-TRPC6, membrane potential dye, ACh-evoked depolarization; active compounds read low; B-score at 10 µM; 310,000 tested, 1.1% active; Q61143;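 active means B-score under library mean minus 3 SD, initial fluorescence not abnormally high, positive integrated signal ratio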;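 further: B-score derived from integrated fluorescence ratio over the kinetic read; more negative B-score means stronger inhibition of depolarization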
TRPC4 PAM = allosterically enhances the mouse TRPC4 cation channel; Q9QUQ5; HEK293 TRPC4beta/mu-opioid, DAMGO EC20, Fluo-4 Ca2+ flux; active compounds read high; B-score at 10 µM; 310,000 tested, 0.42% active;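 active means B-score of calcium response area above 5 SD of library B-scores, with initial fluorescence ratio within 5 SD of library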;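 further: B-score of integrated fluorescence ratio over time as area under calcium response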
Target sequence (Q9QUQ5 whole entry, looked up): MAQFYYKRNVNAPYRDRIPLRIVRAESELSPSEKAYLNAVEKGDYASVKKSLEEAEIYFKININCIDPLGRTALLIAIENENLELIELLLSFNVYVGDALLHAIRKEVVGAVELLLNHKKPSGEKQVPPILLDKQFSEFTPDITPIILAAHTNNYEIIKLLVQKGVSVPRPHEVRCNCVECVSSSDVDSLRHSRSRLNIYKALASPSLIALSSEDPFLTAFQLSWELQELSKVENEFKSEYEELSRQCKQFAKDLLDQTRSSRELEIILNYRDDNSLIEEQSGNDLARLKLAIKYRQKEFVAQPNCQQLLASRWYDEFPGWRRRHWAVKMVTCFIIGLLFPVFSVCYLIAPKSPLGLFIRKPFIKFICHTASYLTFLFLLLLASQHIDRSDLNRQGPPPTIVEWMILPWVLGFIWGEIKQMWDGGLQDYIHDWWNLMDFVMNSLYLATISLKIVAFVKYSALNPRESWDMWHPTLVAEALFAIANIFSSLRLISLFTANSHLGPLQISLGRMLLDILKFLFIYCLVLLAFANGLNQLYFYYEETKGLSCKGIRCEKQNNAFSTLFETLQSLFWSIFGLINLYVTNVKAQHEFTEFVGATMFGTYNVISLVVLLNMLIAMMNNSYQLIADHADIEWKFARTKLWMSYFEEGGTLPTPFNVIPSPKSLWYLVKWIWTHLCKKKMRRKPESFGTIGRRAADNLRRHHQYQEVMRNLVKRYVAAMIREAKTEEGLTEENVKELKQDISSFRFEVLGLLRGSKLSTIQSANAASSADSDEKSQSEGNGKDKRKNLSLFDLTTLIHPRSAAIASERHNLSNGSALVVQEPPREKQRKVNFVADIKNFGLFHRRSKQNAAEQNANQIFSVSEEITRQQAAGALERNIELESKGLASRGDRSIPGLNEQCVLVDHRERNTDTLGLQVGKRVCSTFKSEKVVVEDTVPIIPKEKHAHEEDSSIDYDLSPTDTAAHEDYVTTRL
TRPC4 act = activators of mouse TRPC4 channel; HEK293 TRPC4beta/mu-opioid, Fluo4 calcium fluorescence; active compounds read high; 310,000 tested, 0.49% active; AID 2237; B-score at 10 µM;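 active means B-score above 5 SD of library B-scores, and initial fluorescence ratio not above library mean plus 5 SD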;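 further: positive B-score marks a calcium rise read as TRPC4 activation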
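Assay system: HEK293 stable line with TRPC4beta plus mu-opioid receptor; schedule: 45 min room-temperature Fluo4 loading, 110 s read; technique: kinetic Fluo4 calcium fluorescence; evaluation: integrated baseline-normalised fluorescence ratio, converted to per-well B score; controls: buffer (low) and maximal DAMGO (high)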
TRPC4 block = TRPC4 (mouse) channel inhibition; Q9QUQ5; HEK293 TRPC4beta/mu-opioid, DAMGO-evoked Fluo4 calcium flux; active compounds read low; B-score at 10 µM; 300,000 tested, 0.39% active; AID 2247;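 active means B-score over 3 SD under the library average, no early fluorescence shift, positive overall ratio signal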
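Signal: kinetic Fluo4 fluorescence imaging of calcium influx. Material: stable TRPC4beta/mu-opioid receptor HEK293 cells. Probe or stimulus: DAMGO in two steps, submaximal then maximal.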
TRPC6 activator = activates the mouse TRPC6 cation channel | HEK293-TRPC6 membrane potential dye fluorescence; active compounds read high | B-score at 10 µM | 310,000 tested, 0.13% active;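 active means B-score of the integrated fluorescence ratio above library mean plus 3 SD, and starting fluorescence ratio within library mean plus 5 SD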;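 further: higher score means more depolarization so channel activation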
TRPC4 sel inh 2 = second selectivity test of TRPC6 inhibitors: effect on mouse TRPC4; shares compounds with TRPC6 inh; inhibition, % at 10 µM; AID 2776; HEK293 TRPC4/MOR, membrane potential dye fluorescence; channel activated by saturating DAMGO dose; 920 tested, 42% active;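 active means compounds whose fluorescence signal differed from control wells by over 3 SD, either direction, in both duplicate plates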
TRPC4 spec = selectivity of TRPC6 inhibitors: effect on mouse TRPC4 | shares compounds with TRPC6 inh | 920 tested, 61% active | AID 2777 | HEK293 TRPC4/mu-opioid, membrane potential fluorescence | activity change, negative = inhibition, % at 10 µM;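 active means rise or fall in signal beyond 3 SD of buffer-only wells in both replicate plates, either sign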;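 further: integrated kinetic ratio of fluorescence range over baseline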
HEK293 MPD ctr 2-1 = second check of TRPC6 inhibitor effects in parental HEK293 cells; shares compounds with TRPC6 inh; parental HEK293 membrane potential dye fluorescence; maximal acetylcholine challenge after compound addition; signal change vs control, % at 10 µM; 920 tested, 31% active;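 active means membrane potential signal moving either way by over 3 SD of the maximum-effect control, in both duplicate plates, meaning non-specific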
HEK293 MPD ctr-1 = checks TRPC6 inhibitor effects in parental HEK293 cells; AID 2780; parental HEK293 membrane potential dye fluorescence; membrane potential signal change, % at 10 µM; shares compounds with TRPC6 inh; 920 tested, 60% active;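 active means membrane potential signal shifting up or down by more than 3 SD of buffer-only wells, on both duplicate plates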
HEK293 MPD ctr-2 = checks TRPC6 modulator effects in parental HEK293 cells; shares compounds with TRPC6 inh; membrane potential dye fluorescence; membrane potential signal change, % at 10 µM; 2,400 tested, 51% active;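 active means membrane potential signal moves up or down beyond 5 SD from buffer-only wells, on both duplicate plates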
HEK293 MPD ctr 2-2 = second counter-screen for TRPC6 modulators: effect in parental HEK293 cells | 2,400 tested, 14% active | inhibition, % at 10 µM | shares compounds with TRPC6 inh | membrane potential dye fluorescence; after compound, maximal acetylcholine stimulation;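 active means membrane potential signal drops by more than 5 SD from the mean control signal, in both duplicate plates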;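 further: plate controls were acetylcholine ECmax control wells for no effect and buffer only wells for full effect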
TRPC4 ctr mod = tests whether TRPC6 modulators also affect mouse TRPC4; shares compounds with TRPC6 inh; HEK293 TRPC4/mu-opioid, membrane potential fluorescence; percent change from control (negative = decrease, positive = increase), % at 10 µM; 2,400 tested, 69% active; AID 488927;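 active means membrane potential signal moved up or down beyond 5 SD of buffer control wells, in both duplicate plates, actives on both sides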;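 further: plate controls were assay buffer wells for no effect and DAMGO maximal-effect wells for full effect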
TRPC4 ctr inh 2 = mouse TRPC4 off-target activity of TRPC6 modulators, second screen; shares compounds with TRPC6 inh; HEK293 TRPC4/mu-opioid, membrane potential dye fluorescence; stimulated with maximal-effect DAMGO; inhibition, % at 10 µM; 2,400 tested, 55% active;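 active means drop in membrane potential signal beyond 5 SD of the control wells in both duplicate plates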;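 further: TRPC4 counter screen for TRPC6 hits run under conditions tuned for TRPC6 not TRPC4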
TRPC6 block conf = mouse TRPC6 inhibitor confirmation | HEK293-TRPC6, membrane potential dye, ACh-evoked depolarization | shares compounds with TRPC6 inh | 3,300 tested, 43% active | AID 488960 | inhibition, % at 10 µM;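 active means fluorescence ratio falls more than 5 SD below the full-stimulation control mean, in both duplicate runs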;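 further: integrated fluorescence ratio of peak minus minimum over baseline after agonist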
TRPC6 act confirm = mouse TRPC6 activator confirmation | shares compounds with TRPC6 inh | HEK293-TRPC6 membrane potential dye fluorescence, FDSS | activation, % at 10 µM | 2,800 tested, 11% active | AID 488961;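 active means ratio signal rise beyond 5 SD above unstimulated control wells' mean, seen in both duplicate runs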;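 further: plate controls were buffer EC0 wells for no effect and acetylcholine ECmax response for full effect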
Numbers without * were called inactive; i = inactive; . = not tested or not shown. In the library only some 2.3% were active in any assay of this set; here they are far more common.

SMILES	TRPC6 inh	TRPC4 PAM	TRPC4 act	TRPC4 block	TRPC6 activator	HEK293 MPD ctr-2	HEK293 MPD ctr 2-2	TRPC4 ctr mod	TRPC4 ctr inh 2	TRPC6 block conf	TRPC6 act confirm	others
O=C1C(=O)c2c(C(=O)c3ccccc3)coc2-c2ccccc21	-6.2*	i	i	i	i	-79.5%*	i	-18.5%*	71.5%*	60.5%*	i
CCn1cc(C(=O)OCc2ccc(F)cc2)c(=O)c2ccc(C)nc21	-10*	i	i	i	i	-340.0%*	83.5%*	-52.5%*	65.0%*	63.5%*	i
Cc1cc(N2CCOCC2)nc2ccc(NC(=S)NCCC(C)C)cc12	i	i	i	i	i	.	.	.	.	.	.
CCOC(=O)c1c(NC(=O)c2c(C(=O)O)cccc2[N+](=O)[O-])sc2c1CCCC2	i	i	i	i	29.5*	194.0%*	i	31.0%*	i	i	116.5%*
Cc1c(C)n(C)c2ccc(C(=O)NCCCN3CCN(c4ccccc4F)CC3)cc12	-7.26*	i	i	i	i	i	i	i	67.0%*	42.5%*	i
COc1ccc(S(=O)(=O)N2CCOCC2)cc1Br	i	i	i	i	i	.	.	.	.	.	.
O=C(O)c1ccc(N/N=C/C2=C(N3CCOCC3)C(=C\c3ccccc3)/CC2)cc1	i	i	51*	i	22.1*	856.5%*	i	191.0%*	i	i	350.5%*
Cc1cc([N+](=O)[O-])ccc1NC(=O)CSc1nncn1-c1ccccn1	-5.77*	i	i	i	i	i	i	i	i	i	i
Cn1c(=O)[nH]c(=O)c2c1nc(N1CCCCCC1)n2CCN1CCCCCC1	-6.62*	i	i	i	i	.	.	.	.	i	i	TRPC4 sel inh 2=54.0%*;TRPC4 spec=-10.7%*;HEK293 MPD ctr 2-1=i;HEK293 MPD ctr-1=-217.5%*
O=C(CN1CCOCC1)N/N=C/c1cccc2ccccc12	i	i	i	i	i	.	.	.	.	.	.
COc1ccc(NC(=O)c2c(NC(=O)CNCc3ccco3)sc3c2CCC3)cc1	i	i	i	i	i	.	.	.	.	.	.
O=[N+]([O-])c1cc(Cl)cc(/C=N/NC(=S)Nc2ccc(S(=O)(=O)N3CCOCC3)cc2)c1O	-7.58*	26*	i	i	i	.	.	.	.	i	i	TRPC4 sel inh 2=57.0%*;TRPC4 spec=-24.2%*;HEK293 MPD ctr 2-1=i;HEK293 MPD ctr-1=-274.0%*
N#Cc1nc(-c2cccc3ccccc23)oc1NCCN1CCCCC1	-7.57*	i	i	i	i	.	.	.	.	i	i	TRPC4 sel inh 2=i;TRPC4 spec=i;HEK293 MPD ctr 2-1=i;HEK293 MPD ctr-1=i
O=C(N/N=C/c1ccc([N+](=O)[O-])s1)c1ccccc1Br	i	i	i	i	i	.	.	.	.	.	.
COc1ccc2[nH]c(C(=O)N3CCC(n4nccc4NC(=O)C4CC4)CC3)c(C)c2c1	i	i	i	i	i	.	.	.	.	.	.
C=CCOc1cccc(C(=O)/C=C2/C(=O)Nc3ccccc32)c1	i	i	i	i	i	.	.	.	.	.	.
COc1cccc(NS(=O)(=O)c2ccc3[nH]cc(C(=O)NC4CC4)c(=O)c3c2)c1	-8.87*	i	i	i	14.3*	i	i	i	i	58.0%*	90.5%*
CC(C)(C)NC(=O)C(c1ccc(F)cc1)N(Cc1ccco1)C(=O)CCC(=O)Nc1ccccn1 (centres undefined)	-6*	i	i	i	i	354.5%*	i	77.5%*	i	i	.
CC(C)c1cc(=O)oc2c3c4c(cc12)CCCN4CCC3	-5.15*	i	i	i	i	640.0%*	i	-127.0%*	39.0%*	i	i
C=CCCN(C(C(=O)OC)C(C)C)S(=O)(=O)c1ccccc1Br (centres undefined)	i	i	i	i	i	.	.	.	.	.	.
COc1cc(NC(=O)C(C)Oc2ccccc2)c(OC)cc1NC(=O)c1ccccc1 (centres undefined)	i	i	i	i	i	.	.	.	.	.	.
COc1ccc(/C=C/CN2CCCC(CCC(=O)NCc3ccc(F)c(F)c3)C2)cc1 (centres undefined)	-7.37*	i	i	i	i	.	.	.	.	i	i	TRPC4 sel inh 2=48.0%*;TRPC4 spec=0.3%*;HEK293 MPD ctr 2-1=i;HEK293 MPD ctr-1=7.4%*
CCN(CC)CCn1c(NCc2nc3ccccc3n2Cc2ccccc2)nc2ccccc21	-7.1*	i	i	i	i	.	.	.	.	53.0%*	i	TRPC4 sel inh 2=36.5%*;TRPC4 spec=18.0%*;HEK293 MPD ctr 2-1=275.5%*;HEK293 MPD ctr-1=8.3%*
COc1ccc(CCNC(=O)C2CCCN(S(=O)(=O)c3ccccc3)C2)cc1 (centres undefined)	i	i	i	i	i	.	.	.	.	.	.
O=C(c1cnn2c(C(F)F)cc(-c3ccccc3)nc12)N1CCCCC1c1cccnc1 (centres undefined)	i	i	i	i	i	.	.	.	.	.	.
SMILES	TRPC6 inh	TRPC4 PAM	TRPC4 act	TRPC4 block	TRPC6 activator	HEK293 MPD ctr-2	HEK293 MPD ctr 2-2	TRPC4 ctr mod	TRPC4 ctr inh 2	TRPC6 block conf	TRPC6 act confirm	others
COc1ccc(C(=O)NNC(=S)NC(=O)/C=C/c2cccs2)cc1	i	i	i	i	i	.	.	.	.	.	.
OCCN(CC#CC(O)(c1ccccc1)c1cccc(F)c1)CCO (centres undefined)	i	i	i	i	i	.	.	.	.	.	.
Cc1ccc(SCCNC(=S)Nc2ccccc2)cc1	i	i	i	i	i	.	.	.	.	.	.
Cc1cc(C)n(-c2ccc(NC(=O)C3CCN(Cc4ccc(C)o4)CC3)cc2)n1	i	i	i	i	i	.	.	.	.	.	.
COc1cc2c(cc1OC)C(c1ccccc1)N(C(=O)C(C)(C)C)CC2 (centres undefined)	i	i	i	i	i	.	.	.	.	.	.
CC1CC(C)(C)CC2(C1)NC(=O)N(CC(=O)Nc1ccc(N3CCCCC3)cc1)C2=O (centres undefined)	i	i	i	i	i	.	.	.	.	.	.

Screening data (PubChem)
